Data on eleven compounds can be found in ChEMBL document CHEMBL2086236, “Discovery of pyrrolo[3,2-c]quinoline-4-one derivatives as novel hedgehog signaling inhibitors” (Bioorg Med Chem, 2012).

One data set concerns the target Sonic hedgehog protein (Mus musculus, UniProt Q62226). Description: Inhibition of recombinant mouse Shh expressed in […] assessed as inhibition of Gli1 expression after 48 hrs by luciferase reporter gene assay. Format: cell-based, NIH/3T3. In short, it runs like this: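 NIH3T3 cells stably carrying a Gli-luciferase reporter (kept in DMEM/10% FBS, 500 µg/mL G418) were seeded on collagen-coated plates overnight. Compounds (final 0.03–1000 nM, n = 4 wells) were added with recombinant mouse Shh-N at final 1 µg/mL in 5.8% FBS, then incubated 48 h. Controls were 0.1% DMSO ± Shh-N (n = 10). Read-out was luciferase luminescence; IC50 is the mean of four measurements.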
On the technique in general: Reporter assays use an easily measured gene product as a stand-in for the process of interest.

Data set [1] is described as follows: Clearance in mouse hepatic microsomes by LC-MS/MS analysis. Format: ADME, Microsome. The note with it: liver microsomes, read-out: CLH. In short, it runs like this:
(§1)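 Liver microsomes (0.2 mg protein/mL) were incubated with 1 µmol/L test compound in 50 mmol/L potassium phosphate, pH 7.4. The reaction was started with an NADPH-generating system (MgCl₂, glucose-6-phosphate, β-NADP+, G6P dehydrogenase) added at 20% of the reaction volume. Clearance was reported in µL/min/mg.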
For orientation: Microsomes from liver hold many membrane-bound enzymes, among them those of drug oxidation.

Data set [2] is described as follows: Clearance in human hepatic microsomes by LC-MS/MS analysis. Format: ADME, Microsome. The following applies: liver microsomes, read-out: CLH. In short, it runs like this:
as §1

The target of data set [3] is Voltage-gated inwardly rectifying potassium channel KCNH2 (Homo sapiens, UniProt Q12809). Description: inhibition of human ERG.
Chain of Voltage-gated inwardly rectifying potassium channel KCNH2 (Q12809 whole entry): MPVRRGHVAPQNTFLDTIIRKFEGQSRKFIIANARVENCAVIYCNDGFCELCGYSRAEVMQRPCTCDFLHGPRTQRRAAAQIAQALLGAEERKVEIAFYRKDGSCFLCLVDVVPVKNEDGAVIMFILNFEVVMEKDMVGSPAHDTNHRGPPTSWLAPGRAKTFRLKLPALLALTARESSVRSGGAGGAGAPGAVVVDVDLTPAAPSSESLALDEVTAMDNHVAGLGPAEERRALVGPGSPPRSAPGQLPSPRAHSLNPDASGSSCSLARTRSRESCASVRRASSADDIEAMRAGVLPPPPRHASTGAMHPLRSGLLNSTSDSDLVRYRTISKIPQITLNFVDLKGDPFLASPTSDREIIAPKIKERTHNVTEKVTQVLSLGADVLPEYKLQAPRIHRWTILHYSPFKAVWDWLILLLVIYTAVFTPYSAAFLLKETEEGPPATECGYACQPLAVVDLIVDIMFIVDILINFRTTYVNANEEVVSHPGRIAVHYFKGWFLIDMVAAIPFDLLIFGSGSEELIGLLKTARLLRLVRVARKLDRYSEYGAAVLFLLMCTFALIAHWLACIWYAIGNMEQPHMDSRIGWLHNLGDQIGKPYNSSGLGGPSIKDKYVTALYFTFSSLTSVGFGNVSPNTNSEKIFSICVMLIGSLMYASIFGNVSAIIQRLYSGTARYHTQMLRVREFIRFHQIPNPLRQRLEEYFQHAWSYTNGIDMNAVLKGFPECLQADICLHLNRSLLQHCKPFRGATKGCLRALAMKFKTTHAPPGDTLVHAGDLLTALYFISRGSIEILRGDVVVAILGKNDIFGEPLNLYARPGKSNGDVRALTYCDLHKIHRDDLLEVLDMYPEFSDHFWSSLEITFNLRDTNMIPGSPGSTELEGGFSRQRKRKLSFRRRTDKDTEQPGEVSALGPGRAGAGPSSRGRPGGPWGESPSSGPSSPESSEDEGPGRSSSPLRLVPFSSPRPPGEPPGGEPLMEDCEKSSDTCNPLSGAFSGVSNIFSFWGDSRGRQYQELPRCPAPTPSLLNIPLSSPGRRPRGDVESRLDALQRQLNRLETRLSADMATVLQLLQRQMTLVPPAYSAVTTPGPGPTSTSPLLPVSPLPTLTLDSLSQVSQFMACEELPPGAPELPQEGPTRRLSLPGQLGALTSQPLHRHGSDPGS
Data set [4] deals with Mus musculus. The experiment in a line: Toxicity against Ptch+/- p53-/- double-mutant mouse medulloblastoma allograft model assessed as body weight loss at 6.25 mg/kg, po bid for 2 weeks. The class given is organism-based. Details: dose 6.25 mg/kg, route oral; call rule not given here. The following applies: in vivo, 336 h. The method, boiled down:
(§2)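 Nude mice carrying subcutaneous Ptch+/- p53-/- medulloblastoma allografts (passaged in vivo) were dosed orally twice daily for 2 weeks, suspended in 0.5% methylcellulose, vs vehicle, once tumors reached an average of 150–250 mm³. Tumors were measured by caliper, with V = (a × b²)/2. T/C% = mean treated (Vend−Vstart)/control (Vend−Vstart) × 100. Body weight was followed. Points are mean SD of duplicates; 1-tailed Dunnett's test vs controls.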

The subject of data set [5] is Mus musculus. Description: In vivo inhibition of Shh signalling in mouse xenografted with PAN-04 cells assessed as Gli1 expression at 25 mg/kg, po bid measured after 24 hrs post first dose relative to control; values are per cent of control. The following applies: PAN-04, po.
A short description of data set [6]: Binding affinity to human Smo expressed in 293T cells after 1 hr by fluorescence analysis. Format: cell-based. In short, it runs like this: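 293T cells were transiently transfected overnight with HA-tagged human Smo, then plated at 6×10⁴ cells/well. Compounds (final 0.03–1000 nM) were incubated 1 h with 2 nM BODIPY-cyclopamine, n = 3 wells per concentration. Media or excess unlabelled cyclopamine set the 0%/100% inhibition controls (n = 5). Cell fluorescence was read by flow cytometry after Versene detachment.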

Data set [7] in a line: Antitumor activity against Ptch+/- p53-/- double-mutant mouse medulloblastoma allograft model assessed as tumor growth rate at 6.25 mg/kg, po bid for 2 weeks measured up to 21 days relative to control. Format: functional, Medulloblastoma cell. In short, it runs like this: as §2

Chain of Sonic hedgehog protein (Q62226 25-198 limits assumed): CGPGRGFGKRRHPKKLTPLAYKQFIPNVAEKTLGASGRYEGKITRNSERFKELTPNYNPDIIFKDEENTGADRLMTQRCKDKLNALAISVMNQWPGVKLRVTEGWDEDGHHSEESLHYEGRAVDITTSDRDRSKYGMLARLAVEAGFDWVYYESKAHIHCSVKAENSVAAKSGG

Regarding `CCC(=O)Cn1c(=O)c2c(OC)c(C(=O)NC3CCN(CCO)CC3)n(C)c2c2ccccc21`, at Sonic hedgehog protein, the IC50 (in general, the concentration that inhibits the measured activity by half) was over 100 nM. For the same compound, the microsomal CLint in data set [1] was under 1 µL/min/mg; in data set [2] it was 3 µL/min/mg.
With `COc1c(C(=O)NCCN2CCCC2)sc2c1c(=O)n(CC(=O)c1ccccc1)c1ccccc21`, the IC50 on Sonic hedgehog protein turned out to be 5.1 nM.
On the same count and under the same terms, the value for `COc1c(C(=O)NCCN2CCCC2)oc2c1c(=O)n(CC(=O)c1ccccc1)c1ccccc21` was over 1000 nM.
In the case of `COc1c(C(=O)NCCN2CCCC2)n(C)c2c1c(=O)n(CC(=O)c1ccccc1)c1ccccc21`, the IC50 at Sonic hedgehog protein came out at 2.9 nM. Moreover, the microsomal CLint in data set [1] worked out at 95 µL/min/mg; in data set [2], 14 µL/min/mg.
For `CCOc1c(C(=O)NCCN2CCCC2)n(C)c2c1c(=O)n(CC(=O)c1ccccc1)c1ccccc21` the same measures were 7 nM, 155 µL/min/mg and 26 µL/min/mg.
For `COc1c(C(=O)NCCN2CCCCC2)n(C)c2c1c(=O)n(CC(=O)c1ccccc1)c1ccccc21` the same measures were 9.6 nM, 192 µL/min/mg and 30 µL/min/mg.
For `COc1c(C(=O)NCCN2CCOCC2)n(C)c2c1c(=O)n(CC(=O)c1ccccc1)c1ccccc21` the same measures were 22 nM, 237 µL/min/mg and 73 µL/min/mg.
Turning to `COc1c(C(=O)NC2CCNCC2)n(C)c2c1c(=O)n(CC(=O)c1ccccc1)c1ccccc21`, the IC50 on Sonic hedgehog protein came out at 21 nM. The microsomal CLint in data set [1] is 10 µL/min/mg; in data set [2], 2 µL/min/mg.
Turning to `COc1c(C(=O)NC2CCN(CCO)CC2)n(C)c2c1c(=O)n(CC(=O)c1ccccc1)c1ccccc21`, the IC50 at Sonic hedgehog protein turned out to be 6.6 nM. Further, the microsomal CLint was 9 µL/min/mg in data set [1] and 6 µL/min/mg in data set [2]. The “inhibition (INH)” value in data set [3] is reported as “Active”.
For `COc1c(C(=O)NC2CCN(C(=O)CO)CC2)n(C)c2c1c(=O)n(CC(=O)c1ccccc1)c1ccccc21`, the IC50 on Sonic hedgehog protein was determined as 4.6 nM; in data set [6] it was 41 nM. Besides, the microsomal CLint in data set [1] was 11 µL/min/mg; in data set [2], under 1 µL/min/mg. Also, the Activity entry is given as “Non-toxic” in the data set with Mus musculus [4] and 3% in data set [7]. For the same compound, the level, % of control at 25 mg/kg in the data set with Mus musculus [5] is 5%. Also, the “inhibition (INH)” value in data set [3] is listed as “Not Active”.
Regarding `COc1c(C(=O)NC2CCN(CCO)CC2)n(C)c2c1c(=O)n(CCc1ccccc1)c1ccccc21`, the IC50 on Sonic hedgehog protein was found to be 150 nM. In addition, the microsomal CLint in data set [1] stood at 48 µL/min/mg; in data set [2] it was 72 µL/min/mg.
